How the values were obtained:
HT-29 [1] = experiment: Compound was evaluated in vitro for its inhibitory activity againstHT-29 and BE human colon carcinoma cell line using Coulter counter assay; format: functional, cell-based
Summary of the method: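 HT-29 and BE human colon cells were grown 12 h in EMEM with 1% glutamine and 15% fetal calf serum. Drug or solvent was added (final solvent ≤1.0%) for a further 2 days. Cells were released with pronase and Coulter counted. ID50 (μM) was taken from the percentage growth versus dose curve, with vehicle controls.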

L1210 [2] = experiment: Compound was evaluated in vitro for its inhibitory activity against L1210/DDP leukemia cell line using MTT assay; format: functional, cell-based; conditions: Mus musculus
Summary of the method: (§1)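 L1210 or L1210/DDP cells were dosed as for counting (48 h continuous, or 2-h pulse then 46 h), with vehicle controls. Growth was read by mitochondrial reduction of tetrazolium (MTT), modified Mosmann method. ID50 (μM) was taken from the percentage growth versus dose curve; single determinations, ranges, or mean ± range of 2–4.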

L1210 [3] = experiment: Compound was evaluated in vitro for its inhibitory activity against L1210/DDP leukemia cell line using Coulter counter assay; format: functional, cell-based; conditions: Mus musculus
Summary of the method: (§2)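 Log-phase murine L1210 or cisplatin-resistant L1210/DDP cells, drug in ethanol, ethanol/DMSO or DMF (final solvent ≤1.0%) with vehicle-only controls. Exposure was continuous for 48 h, or 2 h followed by 46 h growth. Cells were counted on a Coulter counter. ID50 (μM) was read from the percentage growth versus dose curve; single determinations, ranges, or mean ± range of 2–4.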

L1210 [4] = experiment: Compound was evaluated in vitro for its inhibitory activity against L1210 leukemia cell line using […]; format: functional, cell-based; conditions: Mus musculus; summary of the method: as §1
L1210 [5] = experiment: Compound was evaluated in vitro for its inhibitory activity against L1210 leukemia cell line using Coulter counter assay; format: functional; conditions: Mus musculus; summary of the method: as §2
P388/DDP [6] = experiment: Mean survival time of treated animals compared with those of control animals expressed as percentage T/C was determined against murine leukemia P388/DDP (cisplatin resistant) implanted mouse at the dose of 20 umol/kg; format: functional
Summary of the method: (§3)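 Groups of six BDF1 mice were injected ip on day 0 with 10^6 P388, 5 × 10^6 P388/DDP or 10^5 L1210 cells. Pt compounds in 1% Tween-20/saline (1:9) were given ip on days 1, 5 and 9 at five doses spanning a 16-fold range. Controls were untreated or vehicle-only. Mice were observed 30–60 days; %T/C is treated versus control mean survival time.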

P388 [7] = experiment: Mean survival time of treated animals compared with those of control animals expressed as percentage. T/C was determined against murine leukemia P388 implanted mouse at the dose of 20 umol/kg; format: functional; summary of the method: as §3
P388 [8] = experiment: Mean survival time of treated animals compared with those of control animals expressed as percentage. T/C was determined against murine leukemia P388 implanted mouse at the dose of 140 umol/kg; format: functional
Summary of the method: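 BDF1 mice (six per group) inoculated ip with 10^6 P388 leukemia cells on day 0; Pt compounds given ip on days 1, 5 and 9 in 1% Tween-20/saline (1:9), five doses over a 16-fold range including the maximum tolerated dose. Untreated/vehicle negative controls; 5-fluorouracil (50 mg/kg) positive control. Animals observed 30–60 days; %T/C = mean survival time treated vs control.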

HT-29 [9] = experiment: Compound was evaluated in vitro for its inhibitory activity againstHT-29 and BE human colon carcinoma cell line using MTT assay; format: functional, cell-based
Summary of the method: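 HT-29 and BE colon cells were pre-grown 12 h in EMEM with 1% glutamine and 15% FCS, then exposed to drug or vehicle for 2 days. Cells were released with pronase and growth was read by MTT tetrazolium reduction. ID50 (μM) was taken from the percentage growth versus dose curve.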

P388/DDP [10] = experiment: Mean survival time of treated animals compared with those of control animals expressed as percentage T/C was determined against murine leukemia P388/DDP (cisplatin resistant) implanted mouse at the dose of 113 umol/kg; format: functional; summary of the method: as §3
L1210 [11] = experiment: Mean survival time of treated animals compared with those of control animals expressed as percentage T/C was determined against murine leukemia L1210 implanted mouse at the dose of 113 umol/kg; format: functional; summary of the method: as §3
P388 [12] = experiment: Mean survival time of treated animals compared with those of control animals was determined against murine leukemia P388 implanted mouse at the dose of 113 umol/kg; format: functional; summary of the method: as §3

Compound	ID50 (HT-29 [1])	ID50 (L1210 [2])	ID50 (L1210 [3])	ID50 (L1210 [4])	ID50 (L1210 [5])	T/C (P388/DDP [6])	T/C (P388 [7])	IC50 (L1210 [5]; read-out: ID50 (the source's name))	T/C (P388 [8])	ID50 (HT-29 [9])	T/C (P388/DDP [10])	T/C (L1210 [11])	T/C (P388 [12])
CISPLATIN	700 nM	20300 nM	6700 nM	1100 nM	600 nM	122%	248%	–	–	–	–	–	–
Fc1cc(F)c(F)c(NCCNc2c(F)c(F)cc(F)c2F)c1F	–	–	–	–	–	–	–	37000 nM	108%	–	–	–	–
1-[2-(1-pyridiniumyl)-1,3-di(2,3,5,6-tetrafluorophenyl)tetrahydro-1H-2-imidazolyl]pyridinium (platinumcomplex)	1000 nM	1400 nM	1000 nM	1600 nM	1200 nM	–	–	–	–	1100 nM	115%	172%	206%
